Only a selection was taken, and hits are over-represented in it overall.
Lmaj promast: Leishmania major promastigote growth inhibition, primary screen; Leishmania major promastigotes, resazurin fluorescence viability; inhibition, % at 10 µM; 9% of 200,000 active; AID 1063, 2008; in the data active = inhibition above about 50%;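 also: promastigotes grown with compound for 44 hours at 28 °C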
HSF1 inhib: HSF1 inhibitors in luciferase reporter cells, primary screen, cell-based, NIH3T3, luminescence; AID 2098, 2009; NIH3T3-HGL HSE-luciferase, MG132-induced, luminescence 8 h; hits give low values; 0.77% of 300,000 active; activity change, negative = inhibition, % at 7.5 µM (by protocol);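 active = more than half of replicate wells show activity change below -50%, luminescence cut by over half; inconclusive = some wells, but at most half, below -50%; inactive = no replicate well below -50%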;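 also: luciferase reports HSF-1 transcriptional activity via heat shock element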
Hsp70 act: Hsp70 transcriptional activators, primary screen, cell-based, HeLa, Hsp70 promoter luciferase, luminescence, 10 µM; HeLa Hsp70 promoter luciferase reporter; scaled: vehicle 0, proteasome-inhibitor control 100%; activation, % at 10 µM; 0.04% of 200,000 active;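 active = activation above the mean across all tested compounds plus 3 SD, cutoff set per campaign, cut at about 5.5% in these data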
T cruzi inh: inhibitors of intracellular T. cruzi growth, primary screen, luminescence, NIH3T3 host cells; T. cruzi beta-gal in NIH3T3, 90 h; inhibition, % (concentration not given with the values); 1.4% of 300,000 active;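 active = mean inhibition across valid replicates above about 55%, limit read from the data; inconclusive = mean below that limit but half or more replicates reach it; inactive = mean below it, under half of replicates reach it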;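 also: signal also drops with host cell toxicity which is not excluded here; higher percent means less beta-gal luminescence so fewer parasites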
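Test system: β-gal T. cruzi (Tulahuen C4) inside NIH/3T3 cells / Quantity: 5,000 cells/well / Measured by: luminescence from GalScreen with 0.05% NP40, read after 60 min / Medium: DMEM plus 2% FBS / Measure: parasite load inhibition, % / Reagent: Tulahuen C4 trypomastigotes, 5000/well / Schedule: co-culture of at least 90 h after 3 h attachment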
HSF1 activator: HSF-1 activators, primary screen, NIH3T3-HGL cells, MG132 stress, luminescence, single point; activation, % at 9 µM; NIH3T3-HGL HSF-1 luciferase reporter, 8 h; 100% = twice DMSO control signal; 1.7% of 300,000 active;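 active = mean replicate activation of at least 50% with a set share of replicates each reaching 50%; inconclusive = only one of those two conditions met; inactive = mean below 50% and too few replicates reaching it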
Large screens that a line does not name were inactive.

CCOc1ccc(N(CC(=O)NCC2CCCO2)S(=O)(=O)c2ccc(Cl)cc2)cc1 (configuration not stated)	Lmaj promast 70
COc1ccccc1CNC(=O)CC12CC3CC(CC(Br)(C3)C1)C2	none (no result: Lmaj promast, Hsp70 act)
Cc1c(Br)cc(C(=O)N2CCN(CCO)CC2)c(C)c1C	none
C(=N\Nc1nc2ccccc2[nH]1)/C1CCCCC1	Lmaj promast 68
Cc1[nH]nc2c1C(c1ccsc1C)C(C#N)=C(N)O2 (configuration not stated)	Lmaj promast 77
Cn1cnnc1SCC(=O)Nc1nc(-c2ccccc2)cs1	none
Cc1ccc(C)c(N2CCN(C(=O)c3ccc(Cn4c(=O)[nH]c5ccccc5c4=O)cc3)CC2)c1	Lmaj promast 98, T cruzi inh 65
Cc1cccc(NC(=S)N2CCN(Cc3ccc4c(c3)OCO4)CC2)c1C	Lmaj promast 89.7
COc1cc2c(cc1OC)C(C1C(=O)CC(C)(C)CC1=O)N(C(=O)CCl)CC2 (configuration not stated)	none
O=C(Cc1cccs1)NCCN1CCOCC1	Lmaj promast 50
O=C(O)/C=C/C(=O)N1CCN(c2cccc(Cl)c2)CC1	none
CCN(CC)c1ccc(/C=N/NC(=S)NCc2ccc(OC)cc2)cc1	HSF1 activator 53
O=C(CSc1nc2ccccc2[nH]1)c1ccc(Cl)s1	Lmaj promast 80
O=C(NC(=S)Nc1cccc2c(O)cccc12)c1ccccc1[N+](=O)[O-]	none (no result: Lmaj promast, Hsp70 act)
CCN1CCN(C(=S)Nc2ccc(Cl)c(Cl)c2)CC1	Lmaj promast 83.7
Cc1ccc(NC(=O)CN(C)C(=O)c2n[nH]c(=O)c3ccccc23)cc1	none
O=C(CSc1nnc2ccc(-c3cccnc3)nn12)Nc1ccccc1	none (no result: Lmaj promast, Hsp70 act)
COc1ccc(C(=O)Nc2nnc(C3=COCCO3)o2)cc1	none (no result: Lmaj promast, Hsp70 act)
Cc1ccccc1C(=O)NC(CC(C)C)C(=O)N1CCN(c2ccccc2)CC1 (configuration not stated)	none (no result: Lmaj promast, Hsp70 act)
CCOC(=O)c1ccc(N2N=C(C)/C(=C/C=C/c3ccco3)C2=O)cc1	none
CCS(=O)(=O)N1CCC(C(=O)NCc2ccc(OC)cc2)CC1	none
NC(N)=N/N=C/c1ccc(OCc2ccccc2)c(OCc2ccccc2)c1	none (no result: Lmaj promast, Hsp70 act)
BrC(=C\c1ccccc1)/C=N/N1CCN(Cc2ccccc2)CC1	Lmaj promast 53.4
COC(=O)c1ccc(CSc2nc3ccccc3c(=O)n2CC(C)C)o1	HSF1 activator 71
CCCC(=O)Nc1ccc(C(=O)N/N=C/c2ccc([N+](=O)[O-])o2)cc1	Lmaj promast 99
O=C(Nc1nc(-c2ccc(S(=O)(=O)N3CCOCC3)cc2)cs1)c1ccccc1	Lmaj promast 73
Cc1ccc(C2(CC(=O)N3CCCC3)CCOC(C(C)C)C2)cc1 (configuration not stated)	none
CCOC(=O)c1c(C)[nH]c2cc(Br)c(OC)cc12	none (no result: HSF1 inhib, T cruzi inh, HSF1 activator)
O=C(/C=C/c1ccccc1)NC(NC(=S)Nc1ccc(Cl)cc1)C(Cl)(Cl)Cl (configuration not stated)	T cruzi inh 72.0
C#CCSc1nnc(CSc2nc3ccccc3s2)n1-c1ccccc1	Lmaj promast 50.5
O=C(Nc1ccc(-c2csc(-c3ccccc3)n2)cc1)c1ccccc1Cl	T cruzi inh 61.9
CCc1cccc(N(CC(=O)NC2CCCCC2)C(=O)c2csnn2)c1	none (no result: Lmaj promast, Hsp70 act)
Cc1cc(-c2cn3ccccc3n2)c(C)n1-c1ccccc1	T cruzi inh 62.2
O=C(Nc1ccc(OCc2ccccc2)cc1)c1cccnc1	none
O=C1CC2(CCN(C(=O)C3CC(=O)N(c4ccc(F)cc4)C3)CC2)Oc2ccccc21 (configuration not stated)	none (no result: Lmaj promast, Hsp70 act)
CCC(=O)N1c2ccc(S(=O)(=O)CCC(=O)N3CCn4c3nc3ccccc34)cc2CC1C (configuration not stated)	Lmaj promast 79
COc1cccc(Cn2cc(N)cn2)c1	Lmaj promast 98.4
O=C(CCCCn1c(=O)[nH]c2ccsc2c1=O)NCCc1ccccc1	none
Cc1csc(N(C(=O)c2ccccc2F)c2ccccc2)n1	none
COc1ccc(C(=O)Nc2cccc([N+](=O)[O-])c2)cc1Br	none
Cc1oc2c(c1C(=O)NCc1cccnc1)C(=O)c1ccccc1C2=O	Lmaj promast 100, HSF1 inhib -95
CC(CCc1ccccc1)NC(=O)Cn1cccc1C(=O)c1ccccc1 (configuration not stated)	none (no result: Lmaj promast, Hsp70 act)
O=[N+]([O-])c1ccc(N2CCN(Cc3ccccc3)CC2)c(S(=O)(=O)N2CCOCC2)c1	Lmaj promast 93
